Active and inactive are the calls of the source. No cut-off for these calls is given here.
Columns and labels:
[1] = target: Carbonic anhydrase 9 (Homo sapiens, UniProt Q16790); experiment: Inhibition of human carbonic anhydrase 9 incubated for 15 mins by stopped flow CO2 hydrase assay
[2] = target: Carbonic anhydrase 1 (Homo sapiens, UniProt P00915); experiment: Inhibition of human carbonic anhydrase 1 incubated for 15 mins by stopped flow CO2 hydrase assay
[3] = tested on: HT-29; experiment: Cytotoxicity in human HT-29 cells assessed as cell mortality at 30 to 300 uM incubated for 16 hrs under normoxic conditions by MTT assay; type: functional
[4] = tested on: HT-29; experiment: Cytotoxicity in human HT-29 cells assessed as reduction in cell viability at 30 to 300 uM incubated for 16 hrs under normoxic conditions by MTT assay; type: functional, cell-based
Summary of the method: (§1)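 HT-29 human colon cancer cells seeded at 1 × 10^4 per well and exposed to 30−300 μM for 16 or 48 h, under normoxia (20% O2) or hypoxia (0.1% O2). Viability is given relative to untreated control set at 100%, as mean ± SEM of three experiments, with significance tested against 0 μM.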

[5] = tested on: HT-29; experiment: Cytotoxicity in human HT-29 cells assessed as reduction in cell viability at 30 to 300 uM incubated for 16 hrs under hypoxic conditions by MTT assay
[6] = tested on: HT-29; experiment: Cytotoxicity in human HT-29 cells assessed as reduction in cell viability at 30 to 300 uM incubated for 48 hrs under hypoxic conditions by MTT assay; type: functional; summary of the method: as §1

Sequence of Carbonic anhydrase 1 (P00915 whole entry): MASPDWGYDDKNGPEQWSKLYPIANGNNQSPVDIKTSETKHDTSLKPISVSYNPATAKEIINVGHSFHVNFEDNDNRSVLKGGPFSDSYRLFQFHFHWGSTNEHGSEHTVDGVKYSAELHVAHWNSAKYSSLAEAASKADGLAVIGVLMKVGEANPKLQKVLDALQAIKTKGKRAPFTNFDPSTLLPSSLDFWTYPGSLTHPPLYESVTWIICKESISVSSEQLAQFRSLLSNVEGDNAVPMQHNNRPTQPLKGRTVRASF

| SMILES | Ki [1] | also measured |
| --- | --- | --- |
| Nc1ncnc2c1ncn2Cc1cn(-c2ccc(S(N)(=O)=O)cc2)nn1 | 0.0019 µM |  |
| CN(C)/C=N/c1ncnc2c1ncn2CC(=O)NCc1ccc(S(N)(=O)=O)cc1 | 0.166 µM |  |
| Nc1ncnc2c1ncn2CC(=O)NCc1ccc(S(N)(=O)=O)cc1 | 0.0452 µM |  |
| Nc1ncnc2c1ncn2Cc1cn(-c2cccc(S(N)(=O)=O)c2)nn1 | 1.31 µM | Ki [2]: > 10 µM |
| Nc1ncnc2c1ncn2CC(=O)Nc1ccc(S(N)(=O)=O)cc1 | 0.0169 µM | Activity [3]: 10 - 15%; Activity [4]: Active; Activity [5]: Active; Activity [6]: 25 - 30% |
| Nc1ncnc2c1ncn2CCOc1ccc(S(N)(=O)=O)cc1 | 0.0299 µM | Activity [3]: 10 - 15%; Activity [4]: Active; Activity [5]: inactive; Activity [6]: 25 - 30% |
| Nc1ncnc2c1ncn2CC(=O)NCCc1ccc(S(N)(=O)=O)cc1 | 0.0114 µM | Activity [3]: 10 - 15%; Activity [5]: inactive |
| CN(C)/C=N/c1ncnc2c1ncn2CC(=O)NCCc1ccc(S(N)(=O)=O)cc1 | 0.113 µM |  |

Second part, led by results:

| Ki [1] | SMILES | also measured |
| --- | --- | --- |
| 0.046 µM | NS(=O)(=O)c1ccc(CCNC(=O)Cn2ccc(=O)[nH]c2=O)cc1 |  |
| 0.0048 µM | NS(=O)(=O)c1ccc(-n2cc(Cn3ccc(=O)[nH]c3=O)nn2)cc1 |  |
| 0.439 µM | NS(=O)(=O)c1ccc(O)c(NC(=O)Cn2ccc(=O)[nH]c2=O)c1 |  |
| 0.0257 µM | NS(=O)(=O)c1ccc(NC(=O)Cn2ccc(=O)[nH]c2=O)cc1 | Activity [4]: Active; Activity [5]: inactive; Activity [6]: 25 - 30% |
| 0.04 µM | CN(C)/C=N/c1ncnc2c1ncn2CC(=O)Nc1ccc(S(N)(=O)=O)cc1 |  |
| 0.428 µM | Nc1ncnc2c1ncn2CC(=O)Nc1cccc(S(N)(=O)=O)c1 | Ki [2]: > 10 µM |
| 3.12 µM | NS(=O)(=O)c1cccc(NC(=O)Cn2ccc(=O)[nH]c2=O)c1 |  |
| 0.46 µM | NS(=O)(=O)c1cccc(-n2cc(Cn3ccc(=O)[nH]c3=O)nn2)c1 |  |
| 2.81 µM | CN(C)/C=N/c1ncnc2c1ncn2CC(=O)Nc1cccc(S(N)(=O)=O)c1 | Ki [2]: > 10 µM |
| 0.405 µM | NS(=O)(=O)c1ccc(CNC(=O)Cn2ccc(=O)[nH]c2=O)cc1 |  |

Source: ChEMBL document CHEMBL4130598, “Discovery of New Sulfonamide Carbonic Anhydrase IX Inhibitors Incorporating Nitrogenous Bases” (ACS Med Chem Lett, 2017)
